Results from ChEMBL document CHEMBL2040780, “Antiarrhythmic properties of phenylpiperazine derivatives of phenytoin with α₁-adrenoceptor affinities” (Bioorg Med Chem, 2012).

Columns and labels:
[1] = test system: Rattus norvegicus; experiment: Cardiotoxicity in Wistar rat assessed as effect on QRS interval at 5 mg/kg, iv after 5 mins; format: toxicity, organism-based; parameters: dose 5 mg/kg, route intravenous; settings: in vivo
Outline: (§1)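 Male Wistar rats (180–250 g), anaesthetised with thiopental 60 mg/kg ip. Compound given iv in water at 10 mg/kg, or at a lower starting dose of 5 or 2.5 mg/kg. Standard lead II ECG recorded at 50 mm/s just before dosing and at 1, 5 and 15 min after. Heart rate and P–Q, Q–T and QRS intervals were read. n=6 per group, mean ± SEM, one-way ANOVA.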

[2] = test system: Rattus norvegicus; experiment: Cardiotoxicity in Wistar rat assessed as effect on Q-T interval at 5 mg/kg, iv after 5 mins; format: toxicity, organism-based; parameters: dose 5 mg/kg, route intravenous; settings: in vivo; outline: as §1
[3] = test system: Rattus norvegicus; experiment: Cardiotoxicity in Wistar rat assessed as effect on QRS interval at 5 mg/kg, iv after 15 mins; format: toxicity, organism-based; parameters: dose 5 mg/kg, route intravenous; settings: in vivo, 0.25 h; outline: as §1
[4] = test system: Rattus norvegicus; experiment: Antiarrhythmic activity in Wistar rat assessed as effect on heart beat at 5 mg/kg, iv after 5 mins; format: functional; outline: as §1
[5] = test system: Rattus norvegicus; experiment: Hypotensive activity in normotensive Wistar rat assessed as decrease in diastolic blood pressure at 2.5 to 10 mg/kg, iv after 1 min measured up to 60 mins; format: organism-based, Artery; parameters: dose 2.5-10 mg/kg, route intravenous; settings: in vivo
Outline: (§2)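 Right carotid artery cannulated with heparin-saline-filled tubing for blood pressure recording. After 5 min stabilisation, compound injected iv into the caudal vein (2.5–10 mg/kg, 1 ml/kg). Systolic and diastolic pressure followed for 60 min. n=6 per group, mean ± SEM, one-way ANOVA.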

[6] = test system: Rattus norvegicus; experiment: Hypotensive activity in normotensive Wistar rat assessed as decrease in diastolic blood pressure at 2.5 to 10 mg/kg, iv at 1 min; format: organism-based, Artery; parameters: dose 2.5-10 mg/kg, route intravenous; settings: in vivo; outline: as §2
[7] = test system: Rattus norvegicus; experiment: Cardiotoxicity in Wistar rat assessed as effect on P-Q interval at 5 mg/kg, iv after 15 mins; format: toxicity, organism-based; parameters: dose 5 mg/kg, route intravenous; settings: in vivo, 0.25 h; outline: as §1
[8] = test system: Rattus norvegicus; experiment: Cardiotoxicity in Wistar rat assessed as effect on Q-T interval at 5 mg/kg, iv after 1 min; format: toxicity, organism-based; parameters: dose 5 mg/kg, route intravenous; settings: in vivo; outline: as §1
[9] = test system: Rattus norvegicus; experiment: Antiarrhythmic activity in Wistar rat assessed as effect on heart beat at 5 mg/kg, iv after 15 mins; format: functional; outline: as §1
[10] = test system: Rattus norvegicus; experiment: Hypotensive activity in normotensive Wistar rat assessed as decrease in systolic blood pressure at 2.5 to 10 mg/kg, iv after 1 min measured up to 60 mins; format: organism-based, Artery; parameters: dose 2.5-10 mg/kg, route intravenous; settings: in vivo; outline: as §2
[11] = test system: Rattus norvegicus; experiment: Hypotensive activity in normotensive Wistar rat assessed as decrease in systolic blood pressure at 2.5 to 10 mg/kg, iv at 1 min; format: organism-based, Artery; parameters: dose 2.5-10 mg/kg, route intravenous; settings: in vivo; outline: as §2
[12] = test system: Rattus norvegicus; experiment: Cardiotoxicity in Wistar rat assessed as effect on P-Q interval at 5 mg/kg, iv after 5 mins; format: toxicity, organism-based; parameters: dose 5 mg/kg, route intravenous; settings: in vivo; outline: as §1
[13] = test system: Rattus norvegicus; experiment: Antiarrhythmic activity in Wistar rat assessed as effect on heart beat at 5 mg/kg, iv after 1 min; format: functional; outline: as §1
[14] = test system: Rattus norvegicus; experiment: Cardiotoxicity in Wistar rat assessed as effect on P-Q interval at 5 mg/kg, iv after 1 min; format: toxicity, organism-based; parameters: dose 5 mg/kg, route intravenous; settings: in vivo; outline: as §1
[15] = target: T1, Adrenergic receptor alpha-1 (Rattus norvegicus, UniProt P15823+P23944+P43140); experiment: Displacement of [3H]prazosin from alpha1 adrenoceptor in rat cerebral cortex after 30 mins by microbeta scintillation counting; format: tissue-based
T1 sequence (P15823 whole entry): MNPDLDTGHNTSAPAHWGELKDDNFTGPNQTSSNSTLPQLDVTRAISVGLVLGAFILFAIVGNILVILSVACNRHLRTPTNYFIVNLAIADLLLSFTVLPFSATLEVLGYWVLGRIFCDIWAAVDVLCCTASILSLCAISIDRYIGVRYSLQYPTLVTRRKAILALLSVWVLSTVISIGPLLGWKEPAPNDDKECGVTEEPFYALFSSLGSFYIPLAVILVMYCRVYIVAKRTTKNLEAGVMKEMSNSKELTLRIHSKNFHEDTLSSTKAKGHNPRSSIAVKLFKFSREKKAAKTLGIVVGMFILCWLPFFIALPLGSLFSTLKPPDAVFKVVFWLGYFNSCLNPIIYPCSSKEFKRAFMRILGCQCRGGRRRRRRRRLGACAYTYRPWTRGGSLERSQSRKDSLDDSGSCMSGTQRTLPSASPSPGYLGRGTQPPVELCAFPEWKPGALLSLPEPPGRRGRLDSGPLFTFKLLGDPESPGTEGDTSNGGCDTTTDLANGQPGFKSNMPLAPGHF
T1 sequence (P23944 whole entry): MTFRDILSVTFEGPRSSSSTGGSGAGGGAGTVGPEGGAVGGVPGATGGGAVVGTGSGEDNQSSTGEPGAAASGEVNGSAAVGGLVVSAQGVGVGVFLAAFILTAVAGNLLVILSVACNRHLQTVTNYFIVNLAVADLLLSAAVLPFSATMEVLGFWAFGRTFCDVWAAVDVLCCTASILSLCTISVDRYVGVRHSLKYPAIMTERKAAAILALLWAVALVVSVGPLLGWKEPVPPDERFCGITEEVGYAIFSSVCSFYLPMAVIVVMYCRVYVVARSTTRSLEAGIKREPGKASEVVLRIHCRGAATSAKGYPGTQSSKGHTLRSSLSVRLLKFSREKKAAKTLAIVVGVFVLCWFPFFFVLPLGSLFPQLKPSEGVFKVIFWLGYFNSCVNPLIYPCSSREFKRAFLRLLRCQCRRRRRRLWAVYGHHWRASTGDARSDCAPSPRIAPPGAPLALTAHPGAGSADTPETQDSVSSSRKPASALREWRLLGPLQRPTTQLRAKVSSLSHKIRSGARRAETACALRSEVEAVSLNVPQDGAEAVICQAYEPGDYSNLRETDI
T1 sequence (P43140 whole entry): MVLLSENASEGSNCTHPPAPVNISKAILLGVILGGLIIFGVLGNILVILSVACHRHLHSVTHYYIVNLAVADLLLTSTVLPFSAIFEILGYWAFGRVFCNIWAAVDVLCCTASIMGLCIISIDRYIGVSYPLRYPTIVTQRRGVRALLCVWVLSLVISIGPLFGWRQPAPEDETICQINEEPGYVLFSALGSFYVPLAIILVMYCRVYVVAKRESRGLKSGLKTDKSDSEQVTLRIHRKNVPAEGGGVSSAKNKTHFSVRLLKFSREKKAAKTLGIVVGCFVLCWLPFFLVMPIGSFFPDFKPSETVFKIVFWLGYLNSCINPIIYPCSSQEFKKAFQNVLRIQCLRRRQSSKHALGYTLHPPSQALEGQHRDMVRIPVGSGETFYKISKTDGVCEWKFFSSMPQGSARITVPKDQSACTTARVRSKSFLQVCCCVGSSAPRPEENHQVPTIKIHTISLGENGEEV
Outline: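 Rat cerebral cortex homogenised in ice-cold 50 mM Tris-HCl (pH 7.6 at 25 °C), washed twice at 20000×g and resuspended at 10 mg wet weight/ml. Incubated with [3H]prazosin (19.5 Ci/mmol) and test compound for 30 min at 25 °C. Nonspecific binding defined with 10 µM phentolamine. GF/B filtration, scintillation counting, three-parameter logistic competition fit.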

[16] = test system: Rattus norvegicus; experiment: Cardiotoxicity in Wistar rat assessed as effect on Q-T interval at 5 mg/kg, iv after 15 mins; format: toxicity, organism-based; parameters: dose 5 mg/kg, route intravenous; settings: in vivo, 0.25 h; outline: as §1
[17] = test system: Rattus norvegicus; experiment: Cardiotoxicity in Wistar rat assessed as effect on QRS interval at 5 mg/kg, iv after 1 min; format: toxicity, organism-based; parameters: dose 5 mg/kg, route intravenous; settings: in vivo; outline: as §1

`COC(=O)CN1C(=O)N(CC(O)CN2CCN(c3ccccc3Cl)CC2)C(c2ccccc2)(c2ccccc2)C1=O.Cl` (racemic) gave an Activity [1] of 15 ms, an Activity [2] of 76 ms and an Activity [3] of 17 ms. For the same compound, the Activity [4] was 256 min⁻¹, the Activity [5] was “Non-toxic” and the Activity [6] was “Toxic”. The Activity [7] was 59 ms, the Activity [8] was 76 ms and the Activity [9] was 268 min⁻¹. The Activity [10] was “Non-toxic”, the Activity [11] was “Toxic” and the Activity [12] was 63 ms. For the same compound, the Activity [13] was 290 min⁻¹, the Activity [14] was 62 ms and the Ki [15] was 354.7 nM. For the same compound, the pKi [15] was 6.45, the Activity [16] was 69 ms and the Activity [17] was 16 ms.
